Experimental data from ChEMBL document CHEMBL1147694, “Synthesis and biological activity of conjugates between paclitaxel and the cell delivery vector penetratin” (Bioorg Med Chem Lett, 2006).

Legend:
[1] = tested on: A549; assay: Antiproliferative activity against human A549 cell line by MTT assay after 72 hrs; type: functional, cell-based
Outline: (§1)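 Human tumour cells, MCF7 (breast) and A549 (lung), were exposed to test compounds for 72 h, and growth was read by MTT assay. IC50 is the concentration giving 50% growth inhibition, taken as the mean of three independent experiments.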

[2] = tested on: MCF7; assay: Antiproliferative activity against human MCF7 cell line by MTT assay after 72 hrs; type: functional, cell-based; outline: as §1
[3] = tested on: MCF7; assay: Antiproliferative activity against human MCF7 cell line by MTT assay after 1 hr; type: functional, cell-based; conditions: MCF7, 1 h
Outline: (§2)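 Cells were exposed to the conjugates for a short 1 h period, and viability was then quantified by MTT assay.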

[4] = tested on: A549; assay: Antiproliferative activity against human A549 cell line by MTT assay after 1 hr; type: functional, cell-based; conditions: A549, 1 h; outline: as §2
[5] = Half life in tissue culture medium; type: ADME
Outline: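 Compounds were dissolved in DMEM with 10% foetal calf serum at 1 to 40 (concentration range) and incubated at 37 °C. Aliquots were withdrawn over time and analysed by RP-HPLC and mass spectrometry to give half-life. Analytical RP-HPLC used a MeCN gradient in water with 0.1% TFA over 20 min at 25 °C.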

[6] = Aqueous solubility of the compound; type: physicochemical
[7] = Homo sapiens, A549, 72 h, read-out: IC50
[8] = Homo sapiens, MCF7, 72 h, read-out: IC50

Row | Compound | IC50 [1, 7] | IC50 [2, 8] | IC50 [3] | IC50 [4] | half-life [5] | solubility [6] | IC50 ([2]; mcf7) | IC50 ([1]; a549)
1 | CC[C@H](C)[C@H](NC(=O)[C@H](CCCCN)NC(=O)[C@@H](NC(=O)[C@H](CCC(N)=O)NC(=O)[C@H](CCCN=C(N)N)NC(=O)CC(N)CSC1CC(=O)N(CCC(=O)O[C@@H](C(=O)O[C@@H]2C(C)=CC3[C@@H](OC(C)=O)C(=O)[C@@]4(C)[C@H]([C@H](OC(=O)c5ccccc5)[C@@]2(O)C3(C)C)[C@]2(OC(C)=O)CO[C@@H]2C[C@@H]4O)[C@@H](NC(=O)c2ccccc2)c2ccccc2)C1=O)[C@@H](C)CC)C(=O)N[C@@H](Cc1c[nH]c2ccccc12)C(=O)N[C@@H](Cc1ccccc1)C(=O)N[C@@H](CCC(N)=O)C(=O)N[C@@H](CC(N)=O)C(=O)N[C@@H](CCCN=C(N)N)C(=O)N[C@@H](CCCN=C(N)N)C(=O)N[C@@H](CCSC)C(=O)N[C@@H](CCCCN)C(=O)N[C@@H](Cc1c[nH]c2ccccc12)C(=O)N[C@@H](CCCCN)C(=O)N[C@@H](CCCCN)C(=O)O (stereo partly specified) | 0.27 µM | – | – | – | – | – | – | –
2 | CC[C@H](C)[C@H](NC(=O)[C@H](CCCCN)NC(=O)[C@@H](NC(=O)[C@H](CCC(N)=O)NC(=O)[C@H](CCCN=C(N)N)NC(=O)CC(N)CSC1CC(=O)N(CCC(=O)O[C@@H](C(=O)O[C@@H]2C(C)=CC3[C@@H](OC(C)=O)C(=O)[C@@]4(C)[C@H]([C@H](OC(=O)c5ccccc5)[C@@]2(O)C3(C)C)[C@]2(OC(C)=O)CO[C@@H]2C[C@@H]4O)[C@@H](NC(=O)c2ccccc2)c2ccccc2)C1=O)[C@@H](C)CC)C(=O)N[C@@H](Cc1c[nH]c2ccccc12)C(=O)N[C@@H](Cc1ccccc1)C(=O)N[C@@H](CCC(N)=O)C(=O)N[C@@H](CC(N)=O)C(=O)N[C@@H](CCCN=C(N)N)C(=O)N[C@@H](CCCN=C(N)N)C(=O)N[C@@H](CCSC)C(=O)N[C@@H](CCCCN)C(=O)N[C@@H](Cc1c[nH]c2ccccc12)C(=O)N[C@@H](CCCCN)C(=O)N[C@@H](CCCCN)C(N)=O (stereo partly specified) | < 0.015 µM | < 0.017 µM | 0.202 µM | 0.618 µM | > 8 h | – | – | –
3 | CSCC[C@H](NC(=O)[C@H](CCCN=C(N)N)NC(=O)[C@H](CCCN=C(N)N)NC(=O)CC(N)CSC1CC(=O)N(CCC(=O)O[C@@H](C(=O)O[C@@H]2C(C)=CC3[C@@H](OC(C)=O)C(=O)[C@@]4(C)[C@H]([C@H](OC(=O)c5ccccc5)[C@@]2(O)C3(C)C)[C@]2(OC(C)=O)CO[C@@H]2C[C@@H]4O)[C@@H](NC(=O)c2ccccc2)c2ccccc2)C1=O)C(=O)N[C@@H](CCCCN)C(=O)N[C@@H](Cc1c[nH]c2ccccc12)C(=O)N[C@@H](CCCCN)C(=O)N[C@@H](CCCCN)C(N)=O (stereo partly specified) | < 0.015 µM | < 0.015 µM | 0.325 µM | 0.043 µM | > 8 h | > 10000 µg/mL | – | –
4 | CC(=O)O[C@H]1C(=O)[C@@]2(C)[C@H]([C@H](OC(=O)c3ccccc3)[C@]3(O)C[C@H](OC(=O)[C@H](O)[C@@H](NC(=O)c4ccccc4)c4ccccc4)C(C)=C1C3(C)C)[C@]1(OC(C)=O)CO[C@@H]1C[C@@H]2O [PACLITAXEL] | < 0.015 µM | < 0.015 µM | 0.043 µM | 0.028 µM | – | < 10 µg/mL | – | –
5 | CC[C@H](C)[C@H](NC(=O)[C@H](CCCCN)NC(=O)[C@@H](NC(=O)[C@H](CCC(N)=O)NC(=O)[C@@H](N)CCCNC(=N)N)[C@@H](C)CC)C(=O)N[C@@H](Cc1c[nH]c2ccccc12)C(=O)N[C@@H](Cc1ccccc1)C(=O)N[C@@H](CCC(N)=O)C(=O)N[C@@H](CC(N)=O)C(=O)N[C@@H](CCCNC(=N)N)C(=O)N[C@@H](CCCNC(=N)N)C(=O)N[C@@H](CCSC)C(=O)N[C@@H](CCCCN)C(=O)N[C@@H](Cc1c[nH]c2ccccc12)C(=O)N[C@@H](CCCCN)C(=O)N[C@@H](CCCCN)C(N)=O [PENETRATIN] | – | – | – | – | – | – | Not Active | Not Active
6 | H-RRMKWKK-NH2 | – | – | – | – | – | – | Not Active | Not Active
